Bioassay records from PubChem BioAssay.
procasp7 counter: procaspase-7 activators, primary screen, counter-screen for procaspase-3 activator project, biochemical, absorbance, HTS, human; Caspase-7 (Homo sapiens), P55210; recombinant procaspase-7, Ac-DEVD-pNA absorbance 405 nm; D23A/D198A/D206A triple mutant, cannot self-cleave; scale: DMSO 0, 5 µM enzyme 100; activation, % at 8.5 µM; 0.093% of 330,000 active;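 active means percent activation above the screen-wide mean plus 3 SD, cut at about 25% in these data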
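Replicates: singlicate. Assay system: Procaspase-7 triple mutant (PC-7 D3A). Signal: 405 nm absorbance of p-nitroaniline. Times: 1 h preincubation, 2 h reaction. Buffer or medium: Zinc-free HEPES pH 7.4 with 300 mM NaCl, 0.01% Triton X-100. Also added: DEVD-pNA substrate. Benchmarks: DMSO wells as 0%, DMSO with 5 µM added PC-7 as 100%.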
p-CIP stab down: p/CIP-EGFP fusion destabilizers, primary screen, fluorescence, F442A cells. Q05BA5. 16 h. decrease of EGFP signal, % at 10 µM. 0.01% of 290,000 active. AID 1984, 2009;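 active means EGFP signal decrease of at least 30% at 10 µM or well 3 SD below plate mean, unless failing retest; inactive means the rest, including hits failing retest or dose response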
Target sequence (Q05BA5 1-1403): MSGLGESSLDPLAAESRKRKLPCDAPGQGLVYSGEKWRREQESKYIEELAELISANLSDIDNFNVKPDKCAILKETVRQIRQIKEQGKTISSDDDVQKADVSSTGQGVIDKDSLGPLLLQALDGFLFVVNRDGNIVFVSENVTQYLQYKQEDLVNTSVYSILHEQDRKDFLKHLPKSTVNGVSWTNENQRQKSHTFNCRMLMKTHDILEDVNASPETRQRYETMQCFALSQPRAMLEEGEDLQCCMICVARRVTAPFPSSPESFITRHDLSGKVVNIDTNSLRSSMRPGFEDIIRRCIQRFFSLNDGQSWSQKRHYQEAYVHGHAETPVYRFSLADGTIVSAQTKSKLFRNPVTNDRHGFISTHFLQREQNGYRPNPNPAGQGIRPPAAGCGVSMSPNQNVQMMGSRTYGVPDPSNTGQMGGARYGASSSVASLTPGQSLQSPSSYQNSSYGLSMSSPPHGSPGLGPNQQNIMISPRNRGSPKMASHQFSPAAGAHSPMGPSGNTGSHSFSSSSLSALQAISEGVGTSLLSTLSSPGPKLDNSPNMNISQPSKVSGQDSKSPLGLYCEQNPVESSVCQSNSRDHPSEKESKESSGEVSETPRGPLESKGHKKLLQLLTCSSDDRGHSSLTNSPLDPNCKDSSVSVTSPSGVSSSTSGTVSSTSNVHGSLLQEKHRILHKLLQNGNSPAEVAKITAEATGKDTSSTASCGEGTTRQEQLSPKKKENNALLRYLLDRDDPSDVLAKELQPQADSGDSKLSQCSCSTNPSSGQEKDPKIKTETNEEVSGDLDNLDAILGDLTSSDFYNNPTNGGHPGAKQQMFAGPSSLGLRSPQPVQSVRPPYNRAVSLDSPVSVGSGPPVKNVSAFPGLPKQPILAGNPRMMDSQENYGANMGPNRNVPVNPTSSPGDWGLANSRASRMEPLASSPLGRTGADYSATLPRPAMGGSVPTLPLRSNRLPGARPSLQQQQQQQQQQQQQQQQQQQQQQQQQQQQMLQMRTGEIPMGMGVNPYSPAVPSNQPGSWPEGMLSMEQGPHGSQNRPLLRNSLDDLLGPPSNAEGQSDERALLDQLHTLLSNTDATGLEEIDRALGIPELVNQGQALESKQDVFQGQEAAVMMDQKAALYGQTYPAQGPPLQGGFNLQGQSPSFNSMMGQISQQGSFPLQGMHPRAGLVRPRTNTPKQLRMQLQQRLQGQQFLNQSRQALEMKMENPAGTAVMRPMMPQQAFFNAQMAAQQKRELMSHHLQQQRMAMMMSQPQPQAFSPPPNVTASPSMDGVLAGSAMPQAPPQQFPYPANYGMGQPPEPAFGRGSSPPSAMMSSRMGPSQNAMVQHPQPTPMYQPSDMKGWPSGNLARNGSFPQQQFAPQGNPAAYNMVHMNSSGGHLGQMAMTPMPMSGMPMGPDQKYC
Hep lipid drop: inhibitors of hepatocyte lipid droplet formation, primary screen, imaging, high-throughput imaging, BODIPY stain; AML12 mouse hepatocytes, oleate lipid droplets; inhibition, % at 6.5 µM; 0.4% of 240,000 active; AID 1656, 2009;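 active means lipid droplet intensity inhibited by at least 50%, with more than 500 cells counted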
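Test system: AML12 mouse liver cells; schedule: overnight exposure; technique: high-content imaging of BODIPY-stained droplets and DAPI nuclei; read-out: % inhibition of corrected integrated BODIPY droplet signal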
GAA850 FXN act: FXN promoter activators, primary screen, cell-based, luciferase luminescence, HEK293 lucGAA850; HEK293 lucGAA850 FXN promoter luciferase reporter, 24 h; percent of 10 µM SAHA response; activation, % at 6 µM; 0.56% of 360,000 active;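 active means activation above the average of all compounds screened plus 3 SD, cutoff fixed separately per campaign, cut at about 7.5% in these data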
proCasp3 act: activators of human procaspase-3 D3A mutant, primary screen, biochemical, absorbance, PC-3 D3A mutant, single concentration; Caspase-3 (Homo sapiens), P42574; recombinant procaspase-3 D3A, Ac-DEVD-pNA absorbance 405 nm; activation, % at 8.5 µM; 0.11% of 330,000 active;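 active means activation above the mean of all tested compounds plus 3 SD, cut at about 21% in these data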
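assay system = Procaspase-3 D3A mutant | signal = absorbance at 405 nm, 0 and 120 min | times = 1 h preincubation plus 2 h reaction at 25 °C | repeats = single replicate | read-out = % activation between DMSO and enzyme-spiked controls | medium = Zinc-free HEPES saline buffer with Triton X-100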
Rce1 inhib: yeast Rce1p protease inhibitors, primary screen, biochemical, fluorescence, cell-free homogeneous | CAAX prenyl protease 2 (Saccharomyces cerevisiae (strain ATCC 204508 / S288c)), Q03530 | yeast membranes, quenched prenylated peptide cleavage fluorescence | calls only | 0.27% of 290,000 active | AID 2563, 2010;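 active means fall in fluorescence gain of 50% or more versus controls, with final raw signal at or below 3038400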
Lipid drop inh: hepatocyte lipid droplet accumulation inhibitors, confirmation, imaging, AML12 mouse hepatocytes, single concentration, high-content. inhibition, % at 5.2 µM. shares compounds with Hep lipid drop. 65% of 870 active. BODIPY lipid droplet imaging; droplets induced with 100 µM oleic acid. AID 463183, 2010;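 active means inhibition of lipid droplet metric at least 50%, with more than 300 cells in each of four replicates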
AML12 cytotox: AML12 hepatocyte cytotoxicity, counter-screen for hepatic lipid droplet formation project, imaging, DAPI nuclear morphology imaging. shares compounds with Hep lipid drop. AML12 mouse hepatocytes; stronger effect = higher value; cells fed 100 µM oleate overnight. z-score at 5 µM. 3% of 870 active; in the data active means z-score above about 6.3;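 further: compound exposure lasted overnight at 37 °C before fixation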
AML12 tox conf: AML12 hepatocyte cytotoxicity, confirmation, cytotoxicity control for hepatic lipid droplet formation project, cell-based, single concentration; cytotoxicity, % at 50 µM; AML12 mouse hepatocyte viability, ATP luminescence; cells loaded with 100 µM oleic acid; shares compounds with Hep lipid drop; 530 tested, under 10 active;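 active means cytotoxicity above 50% in each of four replicates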;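 further: compound exposure lasted overnight at 37 °C before the ATP read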
Numbers stand for hits; i = inactive; ? = inconclusive; nt = no result given. Sampled rows, rich in hits. Any-hit rate of the full collection: about 1.2%.

SMILES	procasp7 counter	p-CIP stab down	Hep lipid drop	GAA850 FXN act	proCasp3 act	Rce1 inhib	Lipid drop inh	AML12 cytotox	AML12 tox conf
COc1ccccc1CCNS(=O)(=O)CCNC(=O)c1ccc2c(c1)OCO2	i	nt	nt	i	i	i	nt	nt	nt
COc1cc2nc(=S)n3[nH]c(COc4ccccc4C)nc3c2cc1OC	i	i	i	i	i	i	nt	nt	nt
CC(=O)c1cc(Cl)ccc1OCC(=O)NC1CCCC1	nt	nt	nt	i	nt	nt	nt	nt	nt
Cc1noc(C)c1NC(=O)N(C)C[C@@H]1Oc2ncc(Br)cc2C(=O)N([C@@H](C)CO)C[C@H]1C	nt	nt	nt	i	nt	nt	nt	nt	nt
Cc1cc(=O)oc2cc(OCC(=O)NCCCN3CCCC3=O)ccc12	i	i	52	i	i	i	i	i	nt
CCOc1ccc(CCNC(=O)Cn2cccc2C(=O)c2ccccc2C)cc1OCC	i	i	100.7	i	i	i	109.1	i	i
COc1cccc(N=CC=C2OC(C)(C)C(C)(C)O2)c1	i	i	66	i	i	i	i	i	nt
COc1ccccc1C(=O)N1CCCC(C)(C(=O)NS(=O)(=O)C2CC2)C1 (centres undefined)	nt	nt	nt	i	nt	nt	nt	nt	nt
Cc1ccc(NC(=O)CSc2nnc(C)c(=O)n2N)cc1Cl	i	i	63	i	i	i	97	i	i
COc1cc(C(C)=O)ccc1OC(=O)N1CCOCC1	nt	nt	nt	i	nt	nt	nt	nt	nt
CCOC(=O)CN1C(=O)S/C(=C/c2ccc3c(c2)n(C)c(=O)n3C)C1=O	i	i	i	i	i	i	nt	nt	nt
CS(=O)(=O)N(Cc1ccc(Cl)cc1)c1ccc(C(=O)N/N=C/c2cc3ccccc3nc2Cl)cc1	i	i	64	i	i	i	106	i	i
Cc1cc(C)n2cc(CSCc3ccco3)nc2n1	i	i	i	i	i	i	nt	nt	nt
CN(c1ccccc1C(=O)NC1CC2CCC1C2)S(=O)(=O)c1ccccc1 (centres undefined)	i	i	i	i	i	i	nt	nt	nt
Cc1ccc(OCC(=O)NCc2ccc3c(c2)OCO3)c([N+](=O)[O-])n1	i	i	58	i	i	i	i	i	nt
COc1ccccc1-c1cc(C(F)(F)F)nc(S(=O)(=O)CCCC(=O)Nc2cc(C)on2)n1	i	i	nt	i	i	i	nt	nt	nt
Cc1c(C(=O)O)sc2nc3n(c(=O)c12)CCC(C)CC3 (centres undefined)	i	i	93	i	i	i	i	i	nt
COc1ccc(CC(=O)Nn2c(-c3ccccc3)nc3ccccc3c2=O)cc1	i	i	56	i	i	i	91	i	nt
O=S(=O)(c1ccccc1)N1CCN(c2nnc(-c3ccccc3)c3ccccc23)CC1	i	i	i	i	i	i	nt	nt	nt
C=CCN(CC=C)c1cnn(-c2nc3ccccc3[nH]2)c(=O)c1Cl	i	i	i	i	i	i	nt	nt	nt
CCOC(=O)C1CCN(C(=O)C2(NC(=O)Nc3ccccc3C)CCCCC2)CC1	i	i	81	i	i	i	98	i	i
CCOC(=O)c1c(C)[nH]c(N=Nc2ccccc2C)c1C	i	i	68	i	i	i	106	i	i
CC(C)(C)c1ccc(C(O)c2ncc(-c3ccc(F)cc3)[nH]2)cc1 (centres undefined)	nt	nt	nt	i	nt	nt	nt	nt	nt
Cc1ccc(CNC(=O)CSc2nc3ccsc3c(=O)n2Cc2ccccn2)cc1	i	i	i	i	i	i	nt	nt	nt
COc1ccc(C(C#N)N2CCOCC2)cc1 (centres undefined)	i	i	53	i	i	i	i	i	nt
SMILES	procasp7 counter	p-CIP stab down	Hep lipid drop	GAA850 FXN act	proCasp3 act	Rce1 inhib	Lipid drop inh	AML12 cytotox	AML12 tox conf
C=C1C(=O)C23C(O)C1CCC2C12COC3(O)C(O)C1C(C)(C)CCC2O (centres undefined)	nt	nt	nt	i	nt	nt	nt	nt	nt
O=C1C2C3C=CC(C4CC34)C2C(=O)N1/N=C/c1ccc(-c2ccc([N+](=O)[O-])cc2)o1 (centres undefined)	i	i	i	i	i	i	nt	nt	nt
CC/C(=N/Nc1ccccc1Cl)c1cnnc(-c2ccccc2)n1	i	i	55.7	i	i	i	75.4	i	i
O=C(CSC1=NC2(CCCCC2)N=C1c1ccccc1)Nc1ccc2c(c1)OCCO2	i	i	i	i	i	i	nt	nt	nt
Cc1[nH]c2ccccc2c1/C=N/Nc1nc(Nc2ccc(F)cc2)nc(N2CCOCC2)n1	i	i	61	i	i	i	?	108	nt
O=C(CN(CC1CCCO1)S(=O)(=O)c1ccc(S(=O)(=O)NC2CC2)cc1)Nc1ccccc1 (centres undefined)	i	i	95	i	i	i	107	i	i
CCCN1C(=O)/C(=C2/C=Cc3ccccc3N2CC)SC1=S	i	i	84.9	i	i	i	105.3	i	i
COc1ccc(C(=O)CSc2nnc(CC(=O)Nc3ccccc3OC)n2C)cc1	i	i	59	i	i	i	i	i	i
CCc1ccc(OC(C)C(=O)N(Cc2ccco2)C2CCS(=O)(=O)C2)cc1 (centres undefined)	i	i	i	i	i	i	nt	nt	nt
COc1ccccc1CN1CC(C(=O)N2CCC(C(=O)c3ccccc3)CC2)CCC1=O (centres undefined)	i	i	i	i	i	i	nt	nt	nt
CC(=O)Nc1ccc(Oc2nc(-c3cccnc3)nc3sc4c(c23)CCCC4)cc1	i	nt	nt	i	i	i	nt	nt	nt
CSc1ccccc1NC(=O)C1=CC(c2cccs2)=NS(=O)(=O)N1C	i	i	73.7	i	i	i	104.8	i	i
COCc1cc(C)n(CC(=O)NC(C)c2ccccc2)c(=O)c1C#N (centres undefined)	i	i	nt	i	i	i	nt	nt	nt
COc1cccc(-c2cn(-c3cccc(C(F)(F)F)c3)c(=S)[nH]2)c1	nt	i	59.3	i	nt	i	i	i	nt
CCOc1ccc(CCNC(=O)CN2C(=O)NC3(CCCC3)C2=O)cc1OCC	i	i	83.4	i	i	i	109.0	i	i
CC(=O)c1cc2cccc(OC3(C)CCN(Cc4ccc(-c5ccccn5)cc4)C3)c2o1 (centres undefined)	nt	nt	nt	i	nt	nt	nt	nt	nt
